Source: ChEMBL document CHEMBL1139233, “Structure-activity relationships of cyclic peptide-based chemokine receptor CXCR4 antagonists: disclosing the importance of side-chain and backbone functionalities” (J Med Chem, 2007)
Active and inactive are the calls of the source. No cut-off for these calls is given here.

What was measured:
[1] = molecular target: T1, C-X-C chemokine receptor type 4 (Homo sapiens, UniProt P61073); assay: Inhibition of [125I]SDF1 binding to CXCR4 transfected in CHO cells; type: cell-based
T1 sequence (P61073 whole entry): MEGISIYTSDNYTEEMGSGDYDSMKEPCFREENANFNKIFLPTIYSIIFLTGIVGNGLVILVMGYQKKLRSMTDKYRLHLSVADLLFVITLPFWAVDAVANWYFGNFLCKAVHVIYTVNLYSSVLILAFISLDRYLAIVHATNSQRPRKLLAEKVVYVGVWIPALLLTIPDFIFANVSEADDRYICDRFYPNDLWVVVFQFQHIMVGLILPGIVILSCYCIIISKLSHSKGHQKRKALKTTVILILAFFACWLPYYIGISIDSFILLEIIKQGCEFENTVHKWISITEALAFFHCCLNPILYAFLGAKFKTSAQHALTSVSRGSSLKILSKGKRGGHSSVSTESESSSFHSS
Outline: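 CXCR4-expressing stable CHO transfectants were harvested with trypsin-EDTA, recovered 4-5 h in complete medium, and washed in cold PBS with 2 mg/mL BSA. Cells at 1 × 10⁷/mL were incubated with 0.1 nM [¹²⁵I]-SDF-1 for 2 h on ice with agitation. Bound label was separated by centrifugation through oil and gamma-counted.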

[2] = test system: Human immunodeficiency virus 1; assay: Inhibition of HIV1-induced cytopathogenicity in MT4 cells; type: functional, organism-based; conditions: Human immunodeficiency virus 1, MT4
Outline: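 MT-4 cells were grown in RPMI 1640 with 10% heat-inactivated FCS and penicillin/streptomycin. Cells infected with HIV-1 IIIB (X4 strain) at MOI 0.01 were plated at 1.5 × 10⁴ cells/well with various compound concentrations. After 5 days at 37 °C in CO₂, viable cells were counted by MTT. EC50 for protection is the mean of ≥3 independent experiments.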

[3] = molecular target: T1, C-X-C chemokine receptor type 4; assay: Antagonist activity against CXCR4 transfected in CHO cells upto 1 uM; type: functional, cell-based

| Compound | IC50 [1] | EC50 [2] | also measured |
| --- | --- | --- | --- |
| CN1CC(=O)N[C@H](Cc2ccc(O)cc2)C(=O)N[C@H](CCCNC(=N)N)C(=O)N[C@@H](CCCNC(=N)N)C(=O)N[C@@H](Cc2ccc3ccccc3c2)C1=O | 256 nM | – | – |
| CN1C(=O)[C@H](CCCNC(=N)N)NC(=O)[C@H](CCCNC(=N)N)NC(=O)[C@@H](Cc2ccc(O)cc2)NC(=O)CNC(=O)[C@@H]1Cc1ccc2ccccc2c1 | 250 nM | – | – |
| N=C(N)NCCC[C@@H]1NC(=O)[C@H](CCCNC(=N)N)NC(=O)[C@@H](Cc2ccc(O)cc2)NC(=O)CNC(=O)[C@H](Cc2ccc3ccccc3c2)NC1=O | – | 0.16 µM | – |
| C[C@@H]1NC(=O)[C@H](CCCNC(=N)N)NC(=O)[C@@H](CCCNC(=N)N)NC(=O)[C@@H](Cc2ccc(O)cc2)NC(=O)CNC1=O | > 1000 nM | > 120 µM | – |
| C[C@H]1NC(=O)[C@H](Cc2ccc3ccccc3c2)NC(=O)[C@H](CCCNC(=N)N)NC(=O)[C@@H](CCCNC(=N)N)NC(=O)[C@@H](Cc2ccc(O)cc2)NC1=O | 11 nM | 0.67 µM | – |
| N=C(N)NCCC[C@@H]1NC(=O)[C@@H](CCCNC(=N)N)NC(=O)[C@@H](Cc2ccc(O)cc2)NC(=O)[C@@H]2CCCCN2C(=O)[C@H](Cc2ccc3ccccc3c2)NC1=O | 640 nM | – | – |
| C[C@@H]1NC(=O)[C@H](Cc2ccc3ccccc3c2)NC(=O)[C@H](CCCNC(=N)N)NC(=O)[C@@H](CCCNC(=N)N)NC(=O)[C@@H](Cc2ccc(O)cc2)NC1=O | 92 nM | 10 µM | – |
| C[C@@H]1NC(=O)[C@@H](CCCNC(=N)N)NC(=O)[C@@H](Cc2ccc(O)cc2)NC(=O)CNC(=O)[C@H](Cc2ccc3ccccc3c2)NC1=O | > 1000 nM | 60 µM | – |
| C[C@@H]1NC(=O)CNC(=O)[C@@H](Cc2ccc(O)cc2)NC(=O)[C@@H](CCCNC(=N)N)NC(=O)[C@H](CCCNC(=N)N)NC1=O | – | – | Activity [3]: inactive |
| CN1C(=O)CNC(=O)[C@H](Cc2ccc3ccccc3c2)NC(=O)[C@H](CCCNC(=N)N)NC(=O)[C@H](CCCNC(=N)N)NC(=O)[C@H]1Cc1ccc(O)cc1 | 128 nM | – | – |
| N=C(N)NCCC[C@@H]1NC(=O)[C@@H](CCCNC(=N)N)NC(=O)[C@@H](Cc2ccc(O)cc2)NC(=O)[C@H]2CCCN2C(=O)[C@H](Cc2ccc3ccccc3c2)NC1=O | > 1000 nM | – | – |
| CN1C(=O)[C@H](CCCNC(=N)N)NC(=O)[C@@H](Cc2ccc(O)cc2)NC(=O)CNC(=O)[C@H](Cc2ccc3ccccc3c2)NC(=O)[C@@H]1CCCNC(=N)N | 99 nM | 9.53 µM | – |
| CN1C(=O)[C@@H](Cc2ccc(O)cc2)NC(=O)CNC(=O)[C@H](Cc2ccc3ccccc3c2)NC(=O)[C@H](CCCNC(=N)N)NC(=O)[C@@H]1CCCNC(=N)N | – | 1.4 µM | – |
| N=C(N)NCCC[C@@H]1NC(=O)[C@H](CCCNC(=N)N)NC(=O)[C@@H](Cc2ccc(O)cc2)NC(=O)CCNC(=O)[C@H](Cc2ccc3ccccc3c2)NC1=O | 47 nM | 3 µM | – |
| N=C(N)NCCC[C@@H]1NC(=O)[C@H](CCCNC(=N)N)NC(=O)[C@@H](Cc2ccc(O)cc2)NC(=O)[C@@H]2CCCN2C(=O)[C@H](Cc2ccc3ccccc3c2)NC1=O | > 1000 nM | – | – |
| N=C(N)NCCC[C@@H]1NC(=O)[C@@H](CCCNC(=N)N)NC(=O)[C@@H](Cc2ccc(O)cc2)NC(=O)CCNC(=O)[C@H](Cc2ccc3ccccc3c2)NC1=O | 350 nM | 38 µM | – |
| N=C(N)NCCC[C@@H]1NC(=O)[C@H](CCCNC(=N)N)NC(=O)[C@@H](Cc2ccc(O)cc2)NC(=O)[C@H]2CCCN2C(=O)[C@H](Cc2ccc3ccccc3c2)NC1=O | > 1000 nM | – | – |
| N=C(N)NCCC[C@@H]1NC(=O)[C@H](CCCNC(=N)N)NC(=O)[C@@H](Cc2ccc(O)cc2)NC(=O)[C@H]2CCCCN2C(=O)[C@H](Cc2ccc3ccccc3c2)NC1=O | > 1000 nM | – | – |
| CN1C(=O)[C@@H](Cc2ccc(O)cc2)NC(=O)CNC(=O)[C@H](Cc2ccc3ccccc3c2)NC(=O)[C@H](CCCNC(=N)N)NC(=O)[C@H]1CCCNC(=N)N | 3 nM | 0.088 µM | – |

| Compound | IC50 [1] | EC50 [2] | also measured |
| --- | --- | --- | --- |
| C[C@H]1NC(=O)[C@H](Cc2ccc3ccccc3c2)NC(=O)[C@H](CCCNC(=N)N)NC(=O)[C@H](CCCNC(=N)N)NC(=O)[C@@H](Cc2ccc(O)cc2)NC1=O | 11 nM | 0.49 µM | – |
| C[C@@H]1NC(=O)[C@H](Cc2ccc3ccccc3c2)NC(=O)CNC(=O)[C@@H](Cc2ccc(O)cc2)NC(=O)[C@H](CCCNC(=N)N)NC1=O | – | – | Activity [3]: inactive |
| N=C(N)NCCC[C@@H]1NC(=O)[C@@H](CCCNC(=N)N)NC(=O)[C@@H](Cc2ccc(O)cc2)NC(=O)[C@H]2CCCCN2C(=O)[C@H](Cc2ccc3ccccc3c2)NC1=O | > 1000 nM | – | – |
| N=C(N)NCCC[C@@H]1NC(=O)[C@@H](CCCNC(=N)N)NC(=O)[C@@H](Cc2ccc(O)cc2)NC(=O)CNC(=O)[C@H](Cc2ccc3ccccc3c2)NC1=O | – | 0.39 µM | – |
| C[C@@H]1NC(=O)CNC(=O)[C@@H](Cc2ccc(O)cc2)NC(=O)[C@H](CCCNC(=N)N)NC(=O)[C@H](CCCNC(=N)N)NC1=O | – | – | Activity [3]: inactive |
| C[C@@H]1NC(=O)[C@H](CCCNC(=N)N)NC(=O)[C@H](CCCNC(=N)N)NC(=O)[C@@H](Cc2ccc(O)cc2)NC(=O)CNC1=O | > 1000 nM | > 120 µM | – |
| C[C@H]1NC(=O)[C@@H](Cc2ccc(O)cc2)NC(=O)CNC(=O)[C@H](Cc2ccc3ccccc3c2)NC(=O)[C@H](CCCNC(=N)N)NC1=O | – | 16 µM | – |
| CN1C(=O)[C@@H](CCCNC(=N)N)NC(=O)[C@@H](Cc2ccc(O)cc2)NC(=O)CNC(=O)[C@H](Cc2ccc3ccccc3c2)NC(=O)[C@@H]1CCCNC(=N)N | 21 nM | 0.782 µM | – |
| C[C@@H]1NC(=O)[C@H](Cc2ccc3ccccc3c2)NC(=O)[C@H](CCCNC(=N)N)NC(=O)[C@H](CCCNC(=N)N)NC(=O)[C@@H](Cc2ccc(O)cc2)NC1=O | 170 nM | 20 µM | – |
| C[C@@H]1NC(=O)[C@H](CCCNC(=N)N)NC(=O)[C@H](CCCNC(=N)N)NC(=O)[C@@H](Cc2ccc(O)cc2)NC(=O)CN(C)C1=O | – | – | IC50 ([1]; cho): 167 nM |
| N=C(N)NCCC[C@@H]1NC(=O)[C@@H](CCCNC(=N)N)NC(=O)[C@@H](Cc2ccc(O)cc2)NC(=O)[C@@H]2CCCN2C(=O)[C@H](Cc2ccc3ccccc3c2)NC1=O | > 1000 nM | – | – |
| C[C@H]1NC(=O)CNC(=O)[C@H](Cc2ccc3ccccc3c2)NC(=O)[C@H](CCCNC(=N)N)NC(=O)[C@@H](CCCNC(=N)N)NC1=O | 130 nM | 29 µM | – |
| C[C@@H]1NC(=O)[C@H](Cc2ccc3ccccc3c2)NC(=O)CNC(=O)[C@@H](Cc2ccc(O)cc2)NC(=O)[C@@H](CCCNC(=N)N)NC1=O | – | – | Activity [3]: inactive |
| N=C(N)NCCC[C@@H]1NC(=O)[C@H](CCCNC(=N)N)NC(=O)[C@@H](Cc2ccc(O)cc2)NC(=O)[C@@H]2CCCCN2C(=O)[C@H](Cc2ccc3ccccc3c2)NC1=O | > 1000 nM | – | – |
| CN1C(=O)[C@H](CCCNC(=N)N)NC(=O)[C@@H](CCCNC(=N)N)NC(=O)[C@@H](Cc2ccc(O)cc2)NC(=O)CNC(=O)[C@@H]1Cc1ccc2ccccc2c1 | 563 nM | – | – |
| CN1C(=O)CNC(=O)[C@H](Cc2ccc3ccccc3c2)NC(=O)[C@H](CCCNC(=N)N)NC(=O)[C@@H](CCCNC(=N)N)NC(=O)[C@H]1Cc1ccc(O)cc1 | 157 nM | – | – |
| C[C@@H]1NC(=O)[C@@H](Cc2ccc(O)cc2)NC(=O)CNC(=O)[C@H](Cc2ccc3ccccc3c2)NC(=O)[C@H](CCCNC(=N)N)NC1=O | – | 12 µM | – |
| C[C@H]1NC(=O)CNC(=O)[C@H](Cc2ccc3ccccc3c2)NC(=O)[C@H](CCCNC(=N)N)NC(=O)[C@H](CCCNC(=N)N)NC1=O | > 1000 nM | 115 µM | – |
| C[C@@H]1NC(=O)[C@H](CCCNC(=N)N)NC(=O)[C@@H](Cc2ccc(O)cc2)NC(=O)CNC(=O)[C@H](Cc2ccc3ccccc3c2)NC1=O | > 1000 nM | > 120 µM | – |
